According to ChEMBL document CHEMBL4145692, “Discovery of a Locally and Orally Active CXCL12 Neutraligand (LIT-927) with Anti-inflammatory Effect in a Murine Model of Allergic Airway Hypereosinophilia” (J Med Chem, 2018):
Values after ≈ are worked out from the molar mass of the structure shown. Active and inactive are the calls of the source. No cut-off for these calls is given here.

What was measured:
[1] = Kinetic solubility in pH 7.4 HEPES-BSA buffer at 5 uM incubated for 24 hrs at 20 degC by HPLC method; type: physicochemical; settings: read-out: Kinetic_solubility
Outline: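 Compound added from 10 mM DMSO stock to 5 μM in pH 7.4 HEPES-BSA buffer (1 g/L BSA), shaken 24 h at 20 °C. After centrifugation, supernatant concentration measured by HPLC against 5 and 10 μM standards.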

[2] = target: T1, Stromal cell-derived factor 1 (Homo sapiens, UniProt P48061); experiment: Binding affinity to Texas Red-labelled CXCL12 (unknown origin) assessed as inhibition of CXCL12-Texas Red binding to EGFP-labeled human CXCR4 expressed in HEK293 cell membranes pre-incubated for 1 hr by FRET-based binding assay
Outline: (§1)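 HEK-293 cells stably expressing human EGFP-CXCR4, 10⁶ cells/ml in HEPES buffer pH 7.4 with 0.1% BSA, 21 °C. CXCL12-Texas Red (100 nM) was preincubated 1 h at room temperature with compound or DMSO, then added at t=150 s. FRET read as loss of EGFP emission at 510 nm (excitation 470 nm) up to equilibrium. Ki from dose-response curves.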

Mus musculus [3] = experiment: Inhibition of lymphocytes infiltration in Balb/c mouse model of 8 day model of allergic eosinophilic airway inflammation at 300 nmol/kg dosed intranasally 2 hrs before ovalbumin challenge by hemocytometry; type: functional, organism-based
Outline: (§2)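 OVA/alum-sensitized Balb/c mice challenged intranasally with OVA on days 5–7. Compounds at 300 nmol/kg in 10% PBS/Cdx given intranasally 2 h before each challenge. BAL 24 h after the last challenge; eosinophils, neutrophils and lymphocytes counted by hemocytometer and differential cytospin; n=6/group.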

Mus musculus [4] = experiment: Inhibition of macrophages infiltration in Balb/c mouse model of 8 day model of allergic eosinophilic airway inflammation at 300 nmol/kg dosed intranasally 2 hrs before ovalbumin challenge by hemocytometry; type: functional, organism-based
[5] = target: T1, Stromal cell-derived factor 1; experiment: Binding affinity to Texas Red-labelled CXCL12 (unknown origin) assessed as inhibition of CXCL12-Texas Red binding to EGFP-labeled human CXCR4 expressed in HEK293 cell membranes at 5 uM pre-incubated for 1 hr by FRET-based binding assay; outline: as §1
[6] = target: T1, Stromal cell-derived factor 1; experiment: Binding affinity to Texas Red-labelled CXCL12 (unknown origin) assessed as inhibition of CXCL12-Texas Red binding to EGFP-labeled human CXCR4 expressed in HEK293 cell membranes at 10 uM pre-incubated for 1 hr by FRET-based binding assay
Outline: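 FRET binding assay in EGFP-CXCR4 HEK-293 cells. Compound at 10 μM preincubated with CXCL12 before addition to the cells; binding read as EGFP emission at 510 nm after CXCL12-Texas Red addition. T134 (20 μM) used as control.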

[7] = Thermodynamic solubility in pH 7.4 PBS buffer incubated for 24 hrs at 22 degC by HPLC method; type: physicochemical; settings: read-out: Therm_solubility
Outline: (§3)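 Powder dissolved to saturation in pH 7.4 PBS (100 mM sodium phosphate, 150 mM NaCl), or in PBS with 10% Cdx, and shaken 24 h. After centrifugation, supernatant quantified by HPLC against a per-compound calibration line prepared from the DMSO stock.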

Mus musculus [8] = experiment: Inhibition of eosinophil infiltration in Balb/c mouse model of 8 day model of allergic eosinophilic airway inflammation at 300 nmol/kg dosed intranasally 2 hrs before ovalbumin challenge by hemocytometry; type: functional; settings: for inhibition in vivo at 0.3 µmol/kg: inhaled or nasal; outline: as §2
[9] = Chemical stability in pH 7.4 PBS buffer assessed as parent compound remaining at 10 uM incubated for 24 hrs by RP-HPLC method; type: physicochemical; settings: read-out: Stability
Outline: (§4)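 Compound diluted from DMSO stock to 10 μM final (1% DMSO) in PBS pH 7.4, or in PBS with 10% w/w (2-hydroxypropyl)-β-cyclodextrin. Sampled at t0, 2, 4, 6 and 24 h and injected directly onto RP-HPLC. Percent remaining relative to t0 from peak area.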

[10] = Thermodynamic solubility in pH 7.4 PBS/Cdx buffer incubated for 24 hrs at 22 degC by HPLC method; type: physicochemical; settings: read-out: Therm_solubility; outline: as §3
[11] = Chemical stability in pH 7.4 PBS/Cdx buffer assessed as parent compound remaining at 10 uM incubated for 24 hrs by RP-HPLC method; type: physicochemical; settings: read-out: Stability; outline: as §4
[12] = target: T1, Stromal cell-derived factor 1; experiment: Binding affinity to Texas Red-labelled CXCL12 (unknown origin) assessed as inhibition of CXCL12-Texas Red binding to EGFP-labeled human CXCR4 expressed in HEK293 cell membranes at 30 uM pre-incubated for 1 hr by FRET-based binding assay; outline: as §1

T1 sequence (P48061 whole entry): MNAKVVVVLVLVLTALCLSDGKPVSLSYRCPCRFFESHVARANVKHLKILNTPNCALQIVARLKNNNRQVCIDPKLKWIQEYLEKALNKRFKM

SMILES | solubility kinetic at 24 h, 5 µM [1] [µM] | Ki [2] [nM] | further results
COc1cc(CCC(=O)c2ccc(Cl)cc2)ccc1O |  | > 10000 | 
COc1cc(C(=O)/C=C/c2ccc(Cl)cc2)ccc1O | > 5 | > 10000 | 
COc1cc(-c2cc(-c3ccc(Cl)cc3)ncn2)ccc1O | 4.29 (≈ 1.34 µg/mL) |  | inhibition [5]: 30%
COc1cc(/C=C/C(=O)c2ccc(Cl)cc2)ccc1[N+](=O)[O-] | > 5 | > 10000 | 
COc1cc(-c2cc(-c3ccc(Cl)cc3)nc(N)n2)ccc1O | > 5 | > 10000 | 
COc1cc(-c2cc(-c3ccc(Cl)cc3)n[nH]2)ccc1O |  | > 10000 | 
COc1cc(/C=C2\CCc3cc(Cl)ccc3C2=O)ccc1O | > 5 |  | inhibition [6]: 70%
COCOc1ccc(/C=C/C(=O)c2ccc(Cl)cc2O)cc1OC |  |  | inhibition (Mus musculus [3]): inactive; inhibition (Mus musculus [4]): inactive
COc1cc(/C=C/C(=O)c2ccccc2)ccc1O | > 5 | > 10000 | inhibition [6]: inactive
COc1cc(/C=C/C(=O)c2ccc(Cl)cc2)ccc1N | > 5 | > 10000 | 
CCOc1cc(/C=C/C(=O)c2ccc(Cl)cc2)ccc1O | 4.72 (≈ 1.43 µg/mL) |  | inhibition [5]: 52%
O=C(/C=C/c1ccc(O)c(C(=O)O)c1)c1ccc(Cl)cc1 | > 5 | > 10000 | 
COc1cc(C2CC(c3ccc(Cl)cc3)=NN2C(C)=O)ccc1O (stereo not drawn) | > 5 | > 10000 | 
COc1cc(/C=C/C(=N/O)c2ccc(Cl)cc2)ccc1O | > 5 | > 10000 | 
CNc1nc(-c2ccc(Cl)cc2)cc(-c2ccc(O)c(OC)c2)n1 | > 5 | > 10000 | 
COc1cc(/C=C/C(=O)c2ccc3ccccc3c2)ccc1O | 0.95 (≈ 0.289 µg/mL) |  | inhibition [12]: 5%
COc1cc(/C=C/C(=O)c2ccncc2)ccc1O | > 5 | > 10000 | 
COc1cc(/C=C/C(=O)c2cccc(Cl)c2)ccc1O | > 5 |  | inhibition [12]: 25%
COc1ccc(/C=C/C(=O)c2ccc(Cl)cc2)cc1OC | > 5 | > 10000 | 
COc1cc(/C=C/C(=O)c2ccc(S(=O)(=O)O)cc2)ccc1O | > 5 |  | inhibition [12]: 6%
COc1cccc(/C=C/C(=O)c2ccc(Cl)cc2)c1 | 0.36 (≈ 0.0982 µg/mL) | > 10000 | 
COc1cc(/C(C)=C/C(=O)c2ccc(Cl)cc2)ccc1O | 2.6 (≈ 0.787 µg/mL) | > 10000 | 
COc1cc(/C=C/C(=O)c2ccc([N+](=O)[O-])cc2)ccc1O | > 5 |  | inhibition [12]: 30%
COc1cc(/C=C/C(=O)c2cccnc2)ccc1O | > 5 | > 10000 | 
COc1ccc(/C=C/C(=O)c2ccc(Cl)cc2)cc1O | > 5 | > 10000 | 

Further lines, with some results ahead:

solubility kinetic at 24 h, 5 µM [1] [µM] | Ki [2] [nM] | SMILES | further results
> 5 | 496 | Cl.NCCOCCOc1cc(/C=C2\Cc3cc(Cl)ccc3C2=O)ccc1O | inhibition (Mus musculus [3]): inactive; inhibition (Mus musculus [4]): inactive
> 5 | 1070 | COc1cc(/C=C/C(=O)c2ccc(C(F)(F)F)cc2)ccc1O | 
> 5 | 1070 | Cl.NCCOCCOc1cc(/C=C/C(=O)c2ccc(Cl)cc2)ccc1O | 
> 5 | 475 | Cl.NCCOCCOCCOc1cc(/C=C/C(=O)c2ccc(Cl)cc2)ccc1O | 
> 5 | 107 | COc1cc(/C=C/C(=O)c2ccccc2Cl)ccc1O | 
0.88 (≈ 0.265 µg/mL) | 107 | COc1cc(/C=C2\Cc3cc(Cl)ccc3C2=O)ccc1O | 
> 5 | 44 | COc1cc(/C=C/C(=O)c2ccc(Br)cc2)ccc1O | 
> 5 | 1680 | COc1cc(-c2cc(-c3ccc(Cl)cc3)nc(C)n2)ccc1O | 
> 5 | 107 | COc1cc(/C=C/C(=O)c2ccc(Cl)cc2F)ccc1O | 
> 5 | 430 | COc1cc(/C=C/C(=O)c2ccc(F)cc2)ccc1O | 
> 5 | 48 | COc1cc(/C=C/C(=O)c2ccc(Cl)cc2Cl)ccc1O | 
> 5 | 285 | COc1cc(/C=C/C(=O)c2ccc(C)cc2)ccc1O | 
> 5 | 357 | COc1cc(/C=C2\COc3cc(Cl)ccc3C2=O)ccc1O | solubility thermodynamic at 24 h [7]: 0.5 µM (≈ 0.158 µg/mL); inhibition (Mus musculus [8]): inactive; remaining at 24 h, 10 µM [9]: 100%; solubility thermodynamic at 24 h [10]: 933 µM (≈ 296 µg/mL); remaining at 24 h, 10 µM [11]: 100%
> 5 | 625 | O=C(/C=C/c1ccc(O)cc1)c1ccc(Cl)cc1 | 
> 5 | 107 | COc1cc(/C=C/C(=O)c2ccc(I)cc2)ccc1O | solubility thermodynamic at 24 h [7]: 1.2 µM (≈ 0.456 µg/mL); inhibition in vivo at 0.3 µmol/kg (Mus musculus [8]): 36%; remaining at 24 h, 10 µM [9]: 100%; solubility thermodynamic at 24 h [10]: 319 µM (≈ 121 µg/mL); remaining at 24 h, 10 µM [11]: 100%; inhibition (Mus musculus [3]): inactive; inhibition (Mus musculus [4]): inactive
> 5 | 107 | COc1cc(C2CC(c3ccc(Cl)cc3)=NN2)ccc1O (stereo not drawn) | solubility thermodynamic at 24 h [7]: 34.6 µM (≈ 10.5 µg/mL); inhibition in vivo at 0.3 µmol/kg (Mus musculus [8]): 39%; remaining at 24 h, 10 µM [9]: 78%; solubility thermodynamic at 24 h [10]: > 3000 µM; remaining at 24 h, 10 µM [11]: 98%; inhibition (Mus musculus [3]): inactive; inhibition (Mus musculus [4]): inactive
> 5 | 203 | COc1cc(/C=C2\Oc3cc(Cl)ccc3C2=O)ccc1O | solubility thermodynamic at 24 h [7]: 1.9 µM (≈ 0.575 µg/mL); inhibition (Mus musculus [8]): inactive; remaining at 24 h, 10 µM [9]: 100%; solubility thermodynamic at 24 h [10]: 330 µM (≈ 99.9 µg/mL); remaining at 24 h, 10 µM [11]: 100%
> 5 | 714 | COc1cc(/C=C/C(=O)c2ccc(Cl)c(Cl)c2)ccc1O | 
> 5 | 357 | Cl.NCCOc1cc(/C=C/C(=O)c2ccc(Cl)cc2)ccc1O | solubility thermodynamic at 24 h [7]: 4.2 µM; inhibition (Mus musculus [8]): inactive; remaining at 24 h, 10 µM [9]: 100%; solubility thermodynamic at 24 h [10]: > 5000 µM; remaining at 24 h, 10 µM [11]: 100%; inhibition (Mus musculus [3]): inactive; inhibition (Mus musculus [4]): inactive
1.92 (≈ 0.569 µg/mL) | 25 | COc1cc(/C=C/C(=O)c2ccc(C(C)C)cc2)ccc1O | 
> 5 | 1380 | O=C(/C=C/c1ccc2c(c1)OCCO2)c1ccc(Cl)cc1 | 
> 5 | 5350 | COc1cc(/C=C/C(=O)c2ccc(C(=O)O)cc2)ccc1O | 
> 5 | 1780 | COc1ccc(C(=O)/C=C/c2ccc(O)c(OC)c2)cc1 | 
> 5 | 350 | O=C(/C=C/c1ccc(O)c(O)c1)c1ccc(Cl)cc1 | 
> 5 | > 5000 | COc1cc(/C=C(\C)C(=O)c2ccc(Cl)cc2)ccc1O | 
> 5 | 53 | COc1cc(/C=C/C(=O)c2cc(Cl)ccc2Cl)ccc1O | 
> 5 | 357 | COc1cc(/C=C/C(=O)c2cccc(Cl)c2Cl)ccc1O | 
> 5 | 71 | COc1cc(/C=C/C(=O)c2c(Cl)cccc2Cl)ccc1O | 
